Screening results (PubChem)
OX1R antag-1: antagonists of human orexin 1 receptor (OX1R) | AID 485270, 2010 | 330,000 tested, 1.8% active | inhibition, % at 6.6 µM | Orexin/Hypocretin receptor type 1 (Homo sapiens), O43613 | OX1R-expressing cells, FRET antagonist read-out; in the data active means inhibition mostly above about 38%, no sharp cut-off; inactive means mostly below about 40%;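 further: 0% = agonist challenge alone and 100% = reference antagonist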
Target sequence (O43613 whole entry, looked up): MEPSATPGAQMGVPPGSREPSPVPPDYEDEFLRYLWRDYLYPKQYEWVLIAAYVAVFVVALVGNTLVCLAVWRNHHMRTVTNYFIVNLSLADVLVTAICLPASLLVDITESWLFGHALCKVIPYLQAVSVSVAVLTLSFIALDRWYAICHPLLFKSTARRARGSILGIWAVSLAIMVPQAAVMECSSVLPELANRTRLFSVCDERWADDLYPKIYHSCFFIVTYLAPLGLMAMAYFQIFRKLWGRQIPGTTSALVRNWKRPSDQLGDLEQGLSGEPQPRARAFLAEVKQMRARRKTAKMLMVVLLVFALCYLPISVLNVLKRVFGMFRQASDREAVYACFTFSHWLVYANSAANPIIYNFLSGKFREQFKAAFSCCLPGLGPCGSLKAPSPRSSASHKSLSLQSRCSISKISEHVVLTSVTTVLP
OXTR ag: human OXTR agonists, primary screen, fluorescence, CHO-OTR cells, Fluo-8 calcium. 320,000 tested, 0.32% active. activation, % at 3 µM. AID 2435, 2010. Fluo-8 calcium fluorescence; normalized: DMSO 0%, oxytocin 100%;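 active means activation above the mean of all tested compounds plus 3 SD, cutoff set per screening run, cut at about 20% in these data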;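 further: peak over basal fluorescence ratio from a 100 s FLIPR kinetic read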
CHO parental Ca: ATP-evoked calcium signal inhibitors, parental CHO, primary screen, counter-screen for OX1R antagonist project, cell-based, fluorescence, Fluo-8 calcium dye; inhibition, % at 5.6 µM; 330,000 tested, 0.63% active; parental CHO-K1, ATP-induced calcium, Fluo-8 fluorescence; AID 463079, 2010;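 active means inhibition above that plate's mean sample inhibition plus 3 SD, cut at about 26% in these data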;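 further: 0% = ATP-challenged DMSO wells and 100% = DMSO wells without ATP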
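material = parental CHO cells | also added = ATP as calcium-mobilizing challenge | dosing = single point at 5.6 µM | detection = intracellular calcium via Fluo-8 no-wash fluorescent dye | read-out = % inhibition | benchmarks = low control ATP plus DMSO, high control DMSO only | repeats = one well per compound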
OXTR potentiator: human OXTR potentiators, primary screen, fluorescence, CHO-OTR cells, Fluo-8 calcium | Oxytocin receptor (Homo sapiens), P30559 | Fluo-8 calcium fluorescence, potentiator mode; 0% = oxytocin EC15, 100% = EC100 | activation, % at 3 µM | 320,000 tested, 0.061% active | AID 2445, 2010;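 active means activation above that plate's cutoff, the mean activation of tested compounds plus 3 SD, cut at about 6.6% in these data, passing the limit was not always enough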;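 further: 100% uses oxytocin at 75 nM as the full agonist control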
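Material: CHO-OTR cells, human receptor; compound dosing: single dose, 3.0 µM nominal final compound concentration; schedule: 6 min compound pre-incubation at room temperature, 100 s kinetic read; measured by: kinetic Fluo-8 calcium fluorescence; read-out basis: % activation vs EC15 and EC100 oxytocin; controls: EC15 oxytocin alone as 0%, 75 nM oxytocin as 100%; replicates: singlicate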
OX1R antag-2: OX1R (HCRTR1) antagonists, primary screen, fluorescence, CHO/OX1R cells, Fluo-8 calcium, orexin A | Orexin/Hypocretin receptor type 1 (Homo sapiens), O43613 | Fluo-8 calcium fluorescence | inhibition, % at 5 µM | 330,000 tested, 0.43% active | AID 434989, 2010;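 active means inhibition above its plate's threshold, mean inhibition of all tested compounds on the plate plus 3 SD, cut at about 37% in these data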;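 further: 0% = orexin A challenge wells and 100% = SB-334867-A antagonist wells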
V1aR counter: agonists of human V1a receptor, primary screen, counter-screen for OXTR agonist project, fluorescence, CHO-V1R cells; Vasopressin V1a receptor (Homo sapiens), P37288; Fluo-8 calcium fluorescence, agonist mode; 0% DMSO, 100% 3 nM vasopressin; activation, % at 3 µM; 320,000 tested, 0.25% active; AID 2797, 2010;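 active means activation above the mean activation of all tested compounds plus 3 SD, per screening run, cut at about 20% in these data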;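 further: signal is peak over basal fluorescence ratio across a 100 second FLIPR read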
* hit, by the source's call. The list is not random: actives were taken first. Their share in the collection is about 2.7%.

SMILES | OX1R antag-1 | OXTR ag | CHO parental Ca | OXTR potentiator | OX1R antag-2 | V1aR counter
Cc1cc(C)c(S(=O)(=O)c2cccc(Br)c2C)c(=O)[nH]1 | 13 | 1 | 1 | -5 | -23 | 2
CC(C)(C)SCCNC(=O)Nc1ccccc1 | 3 | 0 | 0 | -4 | -8 | 1
COc1ccccc1C(=O)NCCn1cc(SCC(=O)Nc2cc(C)on2)c2ccccc21 | 42* | 0 | -19 | -1 | -3 | 2
O=C(NCC1CCCN1S(=O)(=O)c1cccs1)c1cccc([N+](=O)[O-])c1 (centres undefined) | 55* | 2 | -11 | -8 | -9 | 1
c1cnc2ncc3sccc3c2c1 | 8 | 1 | 46* | -1 | -3 | 1
O=[N+]([O-])c1cc(Br)c(O)c(C=Nc2ccc(N3CCOCC3)cc2)c1 | 66* | 2 | -16 | -15 | -14 | 8
CC(C)c1ccc(S(=O)(=O)Nc2ccc(SC(F)F)cc2)cc1 | -2 | 0 | 42* | -12 | -11 | 3
O=C(NCC1CCCN1S(=O)(=O)c1cccs1)c1ccc(Cl)cc1 (centres undefined) | 16 | 1 | -10 | -9 | -22 | 0
CCNc1c([N+](=O)[O-])c(=O)n(CC)c2ccccc12 | 14 | -1 | -7 | -7 | -27 | 0
CCNC(=O)c1cc2c(=O)n3cccc(C)c3nc2n(CCc2ccccc2)c1=N | 70 | 0 | -2 | 2 | -17 | 0
CC(C)(C)C(=O)NC(=S)NNC(=O)c1ccc(-c2ccccc2)cc1 | -5 | 108* | 100* | -11 | 103* | 117*
CCCCn1c(N)c(N(CCOC)C(=O)c2ccc(-n3c(C)ccc3C)cc2)c(=O)[nH]c1=O | 15 | 1 | -8 | -3 | -8 | 1
O=C(CSc1nc2nn(-c3ccccc3)c(=O)c-2c2n1CCCCC2)c1ccc(OC(F)F)cc1 | 4 | 0 | -11 | -3 | -15 | 0
CCOc1cc(S(=O)(=O)Nc2ccc(Cl)cn2)ccc1Cl | 26 | -1 | -14 | -13 | -9 | 2
CCOc1ccc(S(=O)(=O)N2CCCCC2)cc1NC(=O)CC1OC(=O)c2ccccc21 (centres undefined) | 5 | 0 | -22 | -1 | -35 | 0
Cc1csc(NC(=O)CSC2=NS(=O)(=O)c3ccccc3N2)n1 | 7 | 0 | -1 | 1 | 4 | -1
Cc1ccccc1[C@]1(C)ON(c2ccccc2C(F)(F)F)C1=O | 0 | -1 | -2 | -5 | -9 | 1
CCOC(=O)c1nn(-c2ccccc2)c2nnc(Cc3ccc(C)cc3)c(=O)n12 | 14 | -3 | -18 | 12* | -25 | 0
CNc1snc(C)c1C(=O)OC(C)C(=O)Nc1ccc(F)cc1 (centres undefined) | 4 | 4 | -9 | -11 | -11 | 5
Cc1cc2nc3c(=O)n(CCc4ccccc4)c(=O)[nH]c3nc2cc1N | 16 | 64* | 30 | -17 | 18 | 41*
O=C(O)c1cccc2c1C(=O)c1ccc(Cl)cc1S2(=O)=O | 39* | 1 | -6 | 6 | 0 | 1
O=C(NCC1CCCN1S(=O)(=O)c1cccs1)C(=O)Nc1ccccc1Cl (centres undefined) | 45* | 0 | 2 | -8 | 0 | -1
O=C(COc1ccccc1C(=O)Nc1ccccc1)c1ccc(F)cc1 | 5 | 0 | -9 | 3 | -17 | 0
O=C1Cc2cc(NS(=O)(=O)c3cc(F)ccc3F)cc3c2N1CCC3 | 13 | 0 | -21 | -4 | -14 | -1
Nc1nonc1-n1nnc(C(=O)N/N=C/c2ccccn2)c1CNc1ccccc1 | 50* | 3 | -21 | -10 | 0 | 2
Oc1ccc(C23CCCC2C2(CCCC2)c2ccc(O)cc2O3)c(O)c1 (centres undefined) | 8 | 39* | 75* | -15 | 110* | 28*
Nc1[nH]n(-c2ccccc2)c(=O)c1N=Nc1ccc2ncsc2c1 | 53* | -1 | -12 | -7 | -3 | -1
